Measurements from ChEMBL document CHEMBL4513216, “Probing the Open Global Health Chemical Diversity Library for Multistage-Active Starting Points for Next-Generation Antimalarials” (ACS Infect Dis, 2020).

Test: Toxicity liver stage against HepG2, at 10uM
Assay type: cell-based
Design: test concentration 10 uM, cell line HepG2-A16-CD81EGFP
Conditions: human, HepG2-A16-CD81EGFP cells; read-out: INHIBITION
Outline: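 Uninfected HepG2-A16-CD81EGFP cells, 3 × 10^3 per well, 1536-well, plated on prespotted compound at 10 μM final, parasite-free screening media added to match infected plates; puromycin 10 μM positive, DMSO 0.5% negative; run in parallel with 48 h PbLuc assay at 37 °C, 5% CO2; viability by CellTiter-Glo luminescence, normalized to controls.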

| Structure (SMILES) | cytotoxicity at 10 µM [%] |
| --- | --- |
| c1cc(CN2CCOC[C@H]2c2nc(-c3ccncc3)c[nH]2)ccn1 | -2.65 |
| CC(C)n1cc(C(=O)NCCCn2ccnc2)c2n[nH]c(=O)c-2c1 | -4.17 |
| COCC1c2nnn(CC3CC3)c2CCN1C(=O)N1CCCC1 (stereo not given) | -131 |
| CCOCC(=O)N1Cc2nccn2CC(CN(C)C)C1 (stereo not given) | -124 |
| CNc1oc(-c2ccc(OC)c(S(=O)(=O)N3CCCC3)c2)nc1C#N | 3.33 |
| CCCn1nc(C)c2c(C(F)F)cc(=O)n(CC(=O)O)c21 | 1.76 |
| CNC(=O)c1sc2ncccc2c1C1CCN(C(=O)CCOC)C1 (stereo not given) | 6.42 |
| CCC(=O)N1CCc2c(O)nc(C3CCCCN3C(=O)C3CC3)nc2C1 (stereo not given) | 3.3 |
| CCn1cc(S(=O)(=O)N2CCCCCC2c2cc(C)no2)cn1 (stereo not given) | 8.24 |
| CNc1nccc(C2CCCCN2Cc2cnn3cccnc23)n1 (stereo not given) | 0.247 |
| Cc1nccc(N2CCCC(C)(c3[nH]ncc3C(N)=O)C2)n1 (stereo not given) | 1.86 |
| Cc1cccc(C2CCCN2S(=O)(=O)N(C)C)n1 (stereo not given) | -5.5 |
| CC(=O)NC[C@]1(O)CCN(C(=O)c2ccc(C)c(F)c2)C[C@H]1O | -2.78 |
| COc1ccnc(N(C)Cc2c(C)noc2C)n1 | -3.84 |
| CC(NC(=O)Nc1ccc(-c2csnn2)cc1)C(=O)NC(C)(C)C (stereo not given) | 9.11 |
| CN(CC(=O)NCCc1cc2ccccc2o1)S(C)(=O)=O | 6.56 |
| CCOC(=O)C1(NC(=O)CCNc2cc(C)ccc2OC)CCCCC1 | 6.47 |
| CN(Cc1nc(C(F)(F)F)cs1)C(=O)CCc1cccnc1 | 9.75 |
| Cn1c(CCCNC(=O)Nc2cn[nH]c2)nc2ccccc21 | 21.9 |
| CC(NC(=O)Nc1ccc(S(C)(=O)=O)cc1)c1ccc2c(c1)CC(=O)N2 (stereo not given) | 0.0793 |
| CC(C)(C)NC(=O)CN1CCCN(Cc2ccc(C#N)cc2)CC1 | -4.78 |
| CC(C)C(C(=O)N1CCN(Cc2cscn2)CC1)n1cncn1 (stereo not given) | 7.89 |
| O=C(c1ncoc1C1CCCO1)N1CCC2(CCCCC2)CC1 (stereo not given) | -7 |

| Structure (SMILES) | cytotoxicity at 10 µM [%] |
| --- | --- |
| CNC(=O)c1ccc(=O)n(Cc2csc(C(C)(C)C)n2)c1 | 6.8 |
| O=C(c1nc(=O)[nH][nH]1)N1CCC2(CCCCC2)C1 | 11.4 |
| CCCC(C)(C)NC(=O)c1cnc(CC)s1 | 10.2 |
| CC/C=C(/C)C(=O)NS(=O)(=O)c1ccc(C#N)cc1C(F)(F)F | 11.8 |
| O=C(NCCN1CCCCC1CO)c1cc(-c2ccccc2)on1 (stereo not given) | -5.53 |
| CN(CC1CCOC1)S(=O)(=O)c1cccc(C(=O)N2CCCCCC2)c1 (stereo not given) | -0.825 |
| Cc1cc(C(=O)NCc2csc(N(C)C)n2)c2ccc(C)c(C)c2n1 | -0.724 |
| Cc1cc(C2CCC2)nc(NCC(C)(C)CO)n1 | -2.56 |
| COc1ccccc1OC1CCN(C(=O)c2c[nH]c(=O)[nH]c2=O)CC1 | 8.45 |
| Cc1cccnc1CC(C)NC1CCSCC1 (stereo not given) | 2.28 |
| CCN(Cc1noc(CC(C)C)n1)Cc1cc2ccc(F)cc2[nH]c1=O | 3.34 |
| COCCCn1c(CN2CCCCO2)cnc1S(=O)(=O)C1CCCC1 | 4.24 |
| COc1ccc(CN(C)c2nccc(-c3cn(C)nc3C)n2)cc1 | 13.6 |
| Cc1nc(O)cc(CCNC(=O)C2CC(=O)N(CC(C)C)C2)n1 (stereo not given) | -8.11 |
| c1cncc(-c2noc(CNCC3CCCN3c3cccnn3)n2)c1 (stereo not given) | -4.6 |
| Cc1cc(C)n(C2CCCN(C(=O)c3c(C)noc3C)C2)n1 (stereo not given) | -6.41 |
| CCS(=O)(=O)N1CCOC2(CCCN(c3cnccn3)C2)C1 (stereo not given) | 2.66 |
| CS(=O)(=O)N1C[C@H](C(=O)Nc2cccnc2)[C@@H]2CCO[C@@H]2C1 | -104 |
| CN(C)C(=O)C1OC2(CCNCC2)c2ccccc21 (stereo not given) | 0.37 |
| COc1ccc(CN2CCN(C(C)=O)CC3(CC(=O)N(C)C3)C2)cc1 (stereo not given) | 9.74 |
| Nc1ncc(-c2csc(NC(=O)C[C@H]3COCCN3)n2)cn1 | -2.83 |
| COc1cccc(C2c3c(n[nH]c3C)N=C3COC(=O)C32)c1OC (stereo not given) | -5.34 |
